# Measured values reported in ChEMBL document CHEMBL1143943, “Synthesis of naphtho[2,3-a]phenoxazinium chlorides: structure-activity relationships of these heterocycles and benzo[a]phenoxazinium chlorides as new antimicrobials” (2008).
# Counter-ions that a name gives are not always drawn.
# Test system: Saccharomyces cerevisiae
# Assay: Antifungal activity against Saccharomyces cerevisiae W303-1B at 0.5*10^4 initial cell density after 48 hrs by broth microdilution assay
# Type: functional
# Outline: (§1)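 Same yeast microdilution protocol (W303-1B, RPMI 1640/0.165 M MOPS pH 7.0 with required amino acids, 30 °C, DMSO stocks diluted into medium), but initial inoculum raised in 10-fold steps within 0.5 · 10³–0.5 · 10⁶ cells/mL. MIC taken visually after 48 h as lowest concentration with no detectable growth; triplicates, two independent experiments.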
row,MIC,Structure (SMILES)
1,7.5 µM,CC/N=c1/cc2oc3cc(NCCCCl)c4ccccc4c3nc-2cc1C
2,7.5 µM,CC/N=c1/cc2oc3cc(NCCCC(=O)OCC)c4ccccc4c3nc-2cc1C

# Test system: Saccharomyces cerevisiae
# Assay: Antifungal activity against Saccharomyces cerevisiae W303-1B at 0.5*10^5 initial cell density after 48 hrs by broth microdilution assay
# Type: functional
# Outline: as §1
row,MIC,Structure (SMILES)
1,7.5 µM,CC/N=c1/cc2oc3cc(NCCCCl)c4ccccc4c3nc-2cc1C
2,7.5 µM,CC/N=c1/cc2oc3cc(NCCCC(=O)OCC)c4ccccc4c3nc-2cc1C

# Test system: Saccharomyces cerevisiae
# Assay: Antifungal activity against Saccharomyces cerevisiae W303-1B at 0.5*10^6 initial cell density after 48 hrs by broth microdilution assay
# Type: functional
# Outline: as §1
row,MIC,Structure (SMILES)
1,15 µM,CC/N=c1/cc2oc3cc(NCCCCl)c4ccccc4c3nc-2cc1C
2,30 µM,CC/N=c1/cc2oc3cc(NCCCC(=O)OCC)c4ccccc4c3nc-2cc1C

# Test system: Saccharomyces cerevisiae
# Assay: Antifungal activity against Saccharomyces cerevisiae W303-1B after 48 hrs by broth microdilution assay
# Type: functional
# Outline: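 NCCLS M27-A broth microdilution; S. cerevisiae W303-1B ([…], ade2, his3, leu2, trp1, ura3) at 0.5 · 10³ cells/mL initial density in RPMI 1640 with 0.165 M MOPS, pH 7.0, plus required amino acids; 30 °C. DMSO stocks diluted into medium. MIC read visually at 48 h as lowest concentration giving no detectable growth; triplicates, two independent experiments.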
row,MIC,Structure (SMILES)
1,15 µM,CC/N=c1/cc2oc3cc(NCCC(=O)O)c4ccccc4c3nc-2cc1C
2,3.75 µM,CC/N=c1/cc2oc3cc(NCCCCl)c4ccccc4c3nc-2cc1C
3,120 µM,CC/N=c1/cc2oc3cc(NCCN)c4ccccc4c3nc-2cc1C
4,15 µM,CC/N=c1/cc2oc3cc(NCCC(=O)OC)c4ccccc4c3nc-2cc1C
5,120 µM,CC[N+](CC)=c1ccc2nc3c(cc(NCCCO)c4ccccc43)oc-2c1
6,120 µM,CC[N+](CC)=c1ccc2nc3c(cc(NCCC(=O)O)c4ccccc43)oc-2c1
7,30 µM,CC/N=c1/cc2oc3cc(NCCO)c4ccccc4c3nc-2cc1C
8,60 µM,CC[N+](CC)=c1ccc2nc3c(cc(N)c4ccccc43)oc-2c1 [NILE BLUE HYDROCHLORIDE]
9,15 µM,CCCNc1cc2oc3c/c(=N/CC)c(C)cc-3nc2c2cc3ccccc3cc12
10,15 µM,CC/N=c1/cc2oc3cc(NCCOC(=O)C(NC(=O)OC(C)(C)C)C(C)C)c4ccccc4c3nc-2cc1C (stereo unspecified)
11,15 µM,CC[N+](CC)=c1ccc2nc3c(cc(NCCC(=O)OC)c4ccccc43)oc-2c1
12,> 120 µM,CC/N=c1/cc2oc3cc(NCCCOC(=O)C(NC(=O)OC(C)(C)C)C(C)C)c4ccccc4c3nc-2cc1C (stereo unspecified)
13,120 µM,C[N+](C)=c1ccc2nc3c(cc(NCCCO)c4ccccc43)oc-2c1
14,60 µM,CC/N=c1/cc2oc3cc(NCCCO)c4ccccc4c3nc-2cc1C
15,7.5 µM,CC/N=c1/cc2oc3cc(NCCCC(=O)OCC)c4ccccc4c3nc-2cc1C
16,120 µM,CC/N=c1/cc2oc3cc(NCCC(=O)NC(CCC(=O)OC)C(=O)OC)c4ccccc4c3nc-2cc1C (stereo unspecified)
17,> 120 µM,C[N+](C)=c1ccc2nc3c(cc(Nc4ccccc4)c4ccccc43)oc-2c1
18,60 µM,CC/N=c1/cc2oc3cc(NCCCN)c4cc5ccccc5cc4c3nc-2cc1C
19,30 µM,CC/N=c1/cc2oc3cc(NCCCN)c4ccccc4c3nc-2cc1C
20,30 µM,CC/N=c1/cc2oc3cc(NCCC(=O)NC(C(=O)OC)C(C)C)c4ccccc4c3nc-2cc1C (stereo unspecified)

row,MIC,Structure (SMILES)
1,> 120 µM,CCCCCC/N=c1\ccc2nc3c(cc(Nc4ccccc4)c4ccccc43)oc-2c1
2,60 µM,CC/N=c1/cc2oc3cc(NC(=O)C(NC(=O)OC(C)(C)C)C(C)C)c4ccccc4c3nc-2cc1C (stereo unspecified)
3,> 120 µM,CC/N=c1/cc2oc3cc(Nc4ccccc4)c4ccccc4c3nc-2cc1C
4,15 µM,CC/N=c1/cc2oc3cc(NCCCCl)c4cc5ccccc5cc4c3nc-2cc1C
5,> 120 µM,COC(=O)CCNc1cc2oc3cc(=[N+](C)C)ccc-3nc2c2ccccc12
6,15 µM,CC/N=c1/cc2oc3cc(NCCNC(=O)C(NC(=O)OC(C)(C)C)C(C)C)c4ccccc4c3nc-2cc1C (stereo unspecified)
7,120 µM,CC/N=c1/cc2oc3cc(NCCCC(=O)O)c4ccccc4c3nc-2cc1C
8,30 µM,CC/N=c1/cc2oc3cc(N)c4cc5ccccc5cc4c3nc-2cc1C
9,120 µM,CC/N=c1/cc2oc3cc(NCCC(=O)NCC(=O)OC)c4ccccc4c3nc-2cc1C
10,15 µM,CC/N=c1/cc2oc3cc(NCCC(=O)NC(Cc4ccccc4)C(=O)OC)c4ccccc4c3nc-2cc1C (stereo unspecified)
11,> 120 µM,C[N+](C)=c1ccc2nc3c(cc(NCCC(=O)O)c4ccccc43)oc-2c1
12,60 µM,CC/N=c1/cc2oc3cc(NCCCC(=O)NC(C(=O)OC)C(C)C)c4ccccc4c3nc-2cc1C (stereo unspecified)
13,30 µM,CC/N=c1/cc2oc3cc(NCCC(=O)NC(C)C(=O)OC)c4ccccc4c3nc-2cc1C (stereo unspecified)
14,15 µM,CC/N=c1/cc2oc3cc(NCCCO)c4cc5ccccc5cc4c3nc-2cc1C
15,> 120 µM,C[N+](C)=c1ccc2nc3c(cc(N)c4ccccc43)oc-2c1
16,15 µM,CC/N=c1/cc2oc3cc(NCCCC(=O)OCC)c4cc5ccccc5cc4c3nc-2cc1C
17,15 µM,CC/N=c1/cc2oc3cc(NCCC(=O)OCC)c4ccccc4c3nc-2cc1C
18,120 µM,CC/N=c1/cc2oc3cc(NCCC(=O)NCCCCC(NC(C)=O)C(=O)OC)c4ccccc4c3nc-2cc1C (stereo unspecified)
19,15 µM,CCOC(=O)CCNc1cc2oc3cc(=[N+](C)C)ccc-3nc2c2ccccc12
20,15 µM,CC/N=c1/cc2oc3cc(N)c4ccccc4c3nc-2cc1C
